Compounds with a hit are over-represented: about 3.1% of the library has one in this group of screens.
Fh CTSL1 inh = cathepsin L1 inhibition, PFM18AAP counter-screen. actives 0.49% (n = 300,000). recombinant F. hepatica cathepsin L1, Z-Leu-Arg-MCA fluorescence. inhibition, % at 5.96 µM;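 active = inhibition above the mean of all tested compounds plus 3 SD, set per screening campaign, cut at about 17% in these data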;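 also: 0% = plate median of test compound wells and 100% = 1 µM Z-Phe-Ala-diazomethylketone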
PP5 inh = inhibitors of human protein phosphatase 5 (PP5); P53041; purified PP5c, OMFP substrate fluorescence; inhibition, % at 6.7 µM; actives 0.18% (n = 320,000);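 active = inhibition above the campaign's mean inhibition across all tested compounds plus 3 SD, cut at about 9.5% in these data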;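 also: 0% = DMSO only and 100% = 100 µM cantharidin control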
Target sequence (P53041 whole entry, looked up): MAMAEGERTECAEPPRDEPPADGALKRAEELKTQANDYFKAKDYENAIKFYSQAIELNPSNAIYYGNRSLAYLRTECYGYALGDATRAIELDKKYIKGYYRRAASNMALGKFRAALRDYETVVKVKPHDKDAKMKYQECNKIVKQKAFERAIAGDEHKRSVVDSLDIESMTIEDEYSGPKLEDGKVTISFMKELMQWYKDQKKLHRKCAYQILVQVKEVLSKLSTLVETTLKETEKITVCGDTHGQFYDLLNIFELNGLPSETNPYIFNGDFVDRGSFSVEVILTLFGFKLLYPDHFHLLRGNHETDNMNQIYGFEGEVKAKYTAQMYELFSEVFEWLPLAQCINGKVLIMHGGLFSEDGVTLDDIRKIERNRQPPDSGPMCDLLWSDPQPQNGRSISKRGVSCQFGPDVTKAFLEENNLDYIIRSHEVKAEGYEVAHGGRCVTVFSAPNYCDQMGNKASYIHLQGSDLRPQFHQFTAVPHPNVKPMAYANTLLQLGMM
core dimer inh = blocks dimerization of HCV core protein; inhibition, % at 5 µM; AID 1899; TR-FRET GST/Flag-core106 dimerization, 1536-well; actives 0.33% (n = 300,000);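 active = inhibition above the mean of all tested compounds plus 3 SD, set per screening campaign, cut at about 45% in these data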
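Assay system – GST-tagged and Flag-tagged HCV core protein residues 1-106 · Quantity – core106 proteins, GST 13.5 nM and Flag 17 nM · Benchmarks – unlabelled core106 and no-GST-core106 wells · Read-out basis – percent inhibition of core106 dimerization signal · Detection – time-resolved FRET, ex 340 nm, em 617 and 671 nm · Schedule – 4 h at 22.5 °C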
PP1 counter = counter-screen for PP5 inhibitors: inhibitors of human PP1-alpha; purified PP1alpha, OMFP fluorescence; inhibition, % at 6.7 µM; actives 0.9% (n = 320,000);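 active = inhibition above the mean inhibition of all tested compounds plus 3 SD, computed separately for each screening campaign, cut at about 15% in these data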
NadD block = blocks S. aureus nicotinate mononucleotide adenylyltransferase. purified NadD enzyme, colorimetric absorbance read-out. inhibition, % at 20 µM. actives 0.78% (n = 360,000). AID 602399; in the data active = inhibition above about 26%
Myeloid diff MLP = promotes myeloid progenitor differentiation. actives 1% (n = 360,000). AID 624256. calls only at 10 µM. ER-HoxA9 myeloid progenitors, lysozyme-GFP differentiation, flow cytometry;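 active = normalized GFP-positive differentiation at or above the plate's own cutoff, the solvent-only control mean plus 3 SD; inconclusive = no clear call, values can overlap the other calls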;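 also: cells exposed to compound for four days before flow analysis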
* = called active by the depositor; i = inactive; u = inconclusive; x = not tested or not shown; + = active, no number; ! = not active in a repeat.

SMILES | Fh CTSL1 inh | PP5 inh | core dimer inh | PP1 counter | NadD block | Myeloid diff MLP
O=[N+]([O-])c1cccnc1N1CCC(c2cc(-c3ccc(Cl)cc3Cl)n[nH]2)CC1 | 0 | 5 | 1 | 8 | 1 | i
C=CC[C@H](CC(=O)OC(C)(C)C)C(=O)OC[C@@H]1CCCN1C(=O)[C@H](CC=C)CC(=O)N[C@H](CO)Cc1ccccc1 | x | x | x | x | -15 | i
CC(=O)c1ccc(N2CCN(S(=O)(=O)c3ccc4c(c3)NC(=O)CC(=O)N4)CC2)cc1 | 6 | 0 | 6 | 1 | -6 | +
O=C(CCCN=C1NS(=O)(=O)c2ccccc21)OCc1cc([N+](=O)[O-])cc2c1OCOC2 | -1 | 0 | -3 | 1 | -7 | +
Cc1ccc(C2=NN(C(=O)CCl)C(c3cccs3)C2)o1 (stereo not given) | 18* | 3 | 4 | -1 | -4 | i
CN(C)S(=O)(=O)c1ccc(F)c(C(=O)Nc2ccccc2C(=O)NC2CC2)c1 | x | 3 | x | -2 | -8 | i
Cc1cccc(Oc2nc(-c3ccccn3)nc3ccccc23)c1 | 3 | 3 | 6 | 15 | 9 | i
CC(C)[C@H](NC(=O)OCc1ccccc1)C(=O)OCC(=O)N1CCCCC1 | x | x | x | x | -3 | i
CCCCC/C(=N\NC(=O)Nc1ccccc1)c1ccccc1 | 25* | -1 | 2 | -4 | -2 | i
Cc1ccc[n+](CC(=O)Nc2ccc([N+](=O)[O-])cc2)c1 | 31* | 1 | 2 | -2 | -7 | i
C=C(C)CSc1nc2ncccc2[nH]1 | -2 | 1 | -1 | -4 | 3 | i
Cc1cn(CC(=O)NCc2ccccc2)c(=O)[nH]c1=O | x | x | x | x | 0 | i
Cc1cccc(N(C)S(=O)(=O)c2c(C)[nH]c(C)c2C(=O)N2CCCC2)c1 | 2 | 0 | -8 | -2 | 4 | i
COC(=O)C1CCN(CC(=O)Nc2ccc(C(=O)Nc3ccccc3OC)cc2)CC1 | x | 0 | x | 0 | -6 | i
O=C1CSC(=S)N1/N=C/c1ccc(Cl)c([N+](=O)[O-])c1 | 2 | 0 | 65* | 3 | x | x
CCCCN1/C(=C/c2ccc3ccccc3[n+]2CC)Sc2ccccc21 | x | x | x | x | 10 | +
Cc1cc(NC(=O)CSc2c(C)[nH]c3ccccc23)no1 | -4 | 5 | -15 | 0 | -6 | +
COc1ccc(CCNC(=O)c2cnc3n(c2=O)CCS3)cc1OC | 41* | 1 | -3 | 0 | 0 | i
CC(=O)c1cccc(S(=O)(=O)Nc2cc(C(F)(F)F)ccc2N2CCOCC2)c1 | x | 0 | x | 6 | -3 | i
COC(=O)C1CCN(C(=O)Cn2nnc(-c3cccc(F)c3)n2)CC1 | -3 | 1 | -4 | -4 | -8 | i
CCOC(=O)NC(=O)CSc1nc(C)cc(C(F)(F)F)c1C#N | 2 | 2 | -8 | 1 | -6 | +
CCCCCCSc1cc(-c2nc3cnccn3c2NCCCC)ccc1OC | x | x | x | x | 7 | i
N#Cc1ccc(C(=O)Nc2nnc(-c3cccs3)o2)cc1 | 6 | 0 | 5 | 4 | 15 | i
Cc1cc(/C=C2\NC(=S)N(C)C2=O)ccc1N1CCCC1 | 1 | 2 | -35 | -4 | 5 | +
COc1cc(N)ccc1Nc1c2ccccc2nc2ccccc12 | x | x | x | x | 35* | u
SMILES | Fh CTSL1 inh | PP5 inh | core dimer inh | PP1 counter | NadD block | Myeloid diff MLP
O=C1NC[C@@H]2CCCN2C1=O | x | x | x | x | -2 | i
CC(=O)Nc1ccc2c(c1)OCCO2 | -2 | 2 | 1 | -1 | -1 | i
N#Cc1cc([N+](=O)[O-])ccc1Oc1cccc(/C=N/NC(=O)c2cccc(Cl)c2)c1 | 3 | 2 | 50* | 9 | 18 | i
COc1ccc(NC(=O)Nc2cccc(C(=O)N3CCOCC3)c2)cc1OC | 17* | 2 | -7 | -6 | 6 | i
CC/C(O)=C1\C(=O)CC(c2ccccc2)CC1=NCCc1c(C)[nH]c2ccc(C)cc12 (stereo not given) | 1 | 5 | 15 | 5 | 6 | +
CCN(CC)CCNC(=O)c1ccc(NC(C)=O)cc1 | -6 | 0 | -7 | 1 | -1 | +!
O=C(c1[nH]c(C(F)(F)F)nc1-c1ccccc1)N1CCN(c2ccncc2)CC1 | x | x | x | x | 0 | i
Cc1ccc(CSc2ccc3nnc(-c4ccccn4)n3n2)cc1 | 0 | 0 | 10 | 16* | 25 | i
COc1cc(OC)c(C(=O)OCC(=O)Nc2nnc(-c3ccccc3)o2)cc1OC | x | -1 | x | -1 | 5 | i
Nn1c(-c2cccc(O)c2)nnc1-c1cccc(O)c1 | x | x | x | x | 0 | i
O=C(c1cccc(F)c1)N1CCN(C(=O)C(c2ccccc2)c2ccccc2)CC1 | 0 | 5 | 13 | 5 | -4 | i
COc1ccc(C2/C=C\CN(C(=O)Nc3ccccc3-c3ccccc3)CC(=O)N2Cc2ccc(F)cc2)cc1 (stereo not given) | -2 | 5 | 11 | 16* | 12 | i
COc1ccc(C(=O)Nc2oc(-c3ccccc3)c(-c3ccccc3)c2C#N)cc1 | 1 | 2 | 47* | 3 | 3 | i
O=C1CCCC2=C1C(c1ccco1)Nc1ccc3ccccc3c12 (stereo not given) | -1 | 1 | 71* | 4 | 12 | +
COc1cc(NC(=O)Cn2cnc3c(OCc4ccccc4)ncnc32)cc(OC)c1OC | x | x | x | x | -6 | i
NC(=O)C1=C[C@@H](c2csc3ccccc23)C[C@@H](OCCCCO)O1 | -2 | -1 | -13 | -5 | 1 | +
Cc1sc2nc(COC(=O)c3cccc(OC(F)F)c3)[nH]c(=O)c2c1C | 2 | 1 | -2 | 3 | -6 | i
Clc1ccc(C2=Nn3c(nnc3-c3n[nH]c4c3CCC4)SC2)cc1 | -4 | 3 | 18 | 9 | 19 | u
O=C(NCC(c1ccco1)N1CCc2ccccc21)c1cccc([N+](=O)[O-])c1 (stereo not given) | 3 | 0 | -3 | 2 | -3 | i
CCN(CC)C(=O)CN(C#N)c1nc(NC(C)C)nc(NC(C)C)n1 | -1 | 0 | -4 | 0 | 3 | i
CCOC(=O)c1c(NC(=O)/C=C\C(=O)O)sc(C)c1-c1ccccc1 | -1 | -2 | 12 | 3 | 1 | i

Screens from PubChem.
